ChEMBL document CHEMBL1121917, “Structure--activity relationships in a broad-spectrum anthelmintic series. Acid chloride phenylhydrazones. 1. Aryl substitutions and chloride variations” (1981)

Assays:
Mus musculus [1] = organism: Mus musculus; assay: Percent clearance of Nematospiroides dubius from mouse after oral treatment of 0.12 mg/mouse/day; assay type: functional
How it was run: (§1)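 Mice naturally carrying Syphacia obvelata were experimentally infected with Nematospiroides dubius and Hymenolepis nana, then grouped after a 2-week prepatency. Finely ground compound was suspended in aqueous 0.10% carboxymethylcellulose, 0.04% polysorbate 80 and 0.0042% polyparaben, and 0.1 mL was given orally by cannula once daily for 4 days to five mice. Necropsy followed 2 days later, scoring presence or absence of each parasite. Control clearance was subtracted from the treated clearance.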

Mus musculus [2] = organism: Mus musculus; assay: Percent clearance of Hymenolepis nana from mouse after oral treatment of 0.12 mg/mouse/day; assay type: functional; how it was run: as §1
Ovis aries [3] = assay: Percent reduction in Strongyloides eggs per gram, after treatment with 450 mg/kg dose of compound perorally in sheep; assay type: functional, Egg; details: route oral
How it was run: (§2)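 Naturally parasitized lambs, dosed orally either with a suspension by stomach tube or with finely ground compound in gelatin capsules by balling gun. Activity was scored by the clinical test method, meaning a significant fall in helminth egg counts after treatment.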

Ovis aries [4] = assay: Percent reduction in Cooperia eggs per gram, after treatment of 200 mg/kg dose of compound perorally in sheep; assay type: functional, Egg; details: route oral
How it was run: (§3)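 Naturally parasitized lambs received compound orally, either as the aqueous suspension by stomach tube or as finely ground powder in gelatin capsules by balling gun. Activity was judged by the clinical test method, as a significant decrease in posttreatment helminth egg counts.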

Ovis aries [5] = assay: Percent reduction in Ostertagia eggs per gram, after oral treatment of 250 mg/Kg dose of compound perorally in sheep; assay type: functional, Egg
How it was run: (§4)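 Naturally parasitized lambs were dosed orally at the stated mg/kg. Dosing was either as a suspension of finely ground compound by stomach tube, or as ground compound weighed into gelatin capsules and given by balling gun. Activity was scored by the clinical test method: the decrease in posttreatment helminth eggs per gram.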

Ovis aries [6] = assay: Percent reduction in Trichostrongylus eggs per gram, after ral treatment of 200 mg/kg dose of compound perorally in sheep; assay type: functional, Egg; details: route oral; how it was run: as §2
Ovis aries [7] = assay: Percent reduction in Trichostrongylus eggs per gram, after treatment with 450 mg/kg dose of compound perorally in sheep; assay type: functional, Egg; details: route oral; how it was run: as §2
Ovis aries [8] = assay: Percent reduction in Ostertagia eggs per gram, after treatment with 400 mg/kg dose of compound perorally in sheep; assay type: functional, Egg; details: route oral; how it was run: as §2
Ovis aries [9] = assay: Percent reduction in Oesophagostomum eggs per gram, after treatment with 350 mg/kg dose of compound perorally in sheep; assay type: functional, Egg; details: route oral; how it was run: as §4
Canis familiaris [10] = organism: Canis familiaris; assay: Percent reduction in Ancylostoma eggs per gram, after treatment of 100 mg/dog dose of compound in a single treatment; assay type: functional, Canis lupus familiaris, Egg
How it was run: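 Dogs naturally infected with Toxascaris leonina were experimentally infected with mixed Ancylostoma caninum and Uncinaria stenocephala larvae. Finely ground compound was given orally in gelatin capsules. Fecal egg counts were taken three times before and three times after treatment, and activity was taken as the fall in egg counts.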

Ovis aries [11] = assay: Percent reduction in Oesophagostomum eggs per gram, after treatment with 400 mg/kg dose of compound perorally in sheep; assay type: functional, Egg; details: route oral; how it was run: as §4
Ovis aries [12] = assay: Percent reduction in Nematodirus eggs per gram, after treatment of 100 mg/kg dose of compound perorally in sheep; assay type: functional, Egg; details: route oral; how it was run: as §4
Ovis aries [13] = assay: Percent reduction in Strongyloides eggs per gram, after treatment of 100 mg/kg dose of compound perorally in sheep; assay type: functional, Egg; details: route oral; how it was run: as §2
Ovis aries [14] = assay: Percent reduction in Ostertagia eggs per gram, after treatment of 200 mg/kg dose of compound perorally in sheep; assay type: functional, Egg; details: route oral; how it was run: as §4
Ovis aries [15] = assay: Percent reduction in Oesophagostomum eggs per gram, after treatment with 250 mg/kg dose of compound perorally in sheep; assay type: functional, Egg; details: route oral; how it was run: as §4
Ovis aries [16] = assay: Percent reduction in Oesophagostomum eggs per gram, after treatment of 200 mg/kg dose of compound perorally in sheep; assay type: functional, Egg; details: route oral; how it was run: as §4
Ovis aries [17] = assay: Percent reduction in Nematodirus eggs per gram, after treatment with 350 mg/kg dose of compound perorally in sheep; assay type: functional, Egg; details: route oral; how it was run: as §4
Ovis aries [18] = assay: Percent reduction in Nematodirus eggs per gram, after treatment of 200 mg/kg dose of compound perorally in sheep; assay type: functional, Egg; details: route oral; how it was run: as §4
Canis familiaris [19] = organism: Canis familiaris; assay: Percentt reduction in Toxascaris eggs per gram, after treatment of 100 mg/dog dose of compound in a single treatment; assay type: functional, Canis lupus familiaris, Egg
Ovis aries [20] = assay: Percent reduction in Cooperia eggs per gram, after treatment of 100 mg/kg dose of compound perorally in sheep; assay type: functional, Egg; details: route oral; how it was run: as §3
Canis familiaris [21] = organism: Canis familiaris; assay: Percent reduction in Uncinaria eggs per gram, after treatment of 100 mg/dog dose of compound in a single treatment; assay type: functional, Canis lupus familiaris, Egg
Ovis aries [22] = assay: Percent reduction in Ostertagia eggs per gram, after treatment with 450 mg/kg dose of compound perorally in sheep; assay type: functional, Egg; details: route oral; how it was run: as §2
Ovis aries [23] = assay: Percent reduction in Haemonchus eggs per gram, after treatment of 250 mg/kg dose of compound perorally in sheep; assay type: functional, Egg; details: route oral; how it was run: as §3
Ovis aries [24] = assay: Percent reduction in Haemonchus eggs per gram, after treatment of 200 mg/kg dose of compound perorally in sheep; assay type: functional, Egg; details: route oral; how it was run: as §3
Ovis aries [25] = assay: Percent reduction in Trichostrongylus eggs per gram, after oral treatment of 250 mg/kg dose of compound perorally in sheep; assay type: functional, Egg; how it was run: as §2
Ovis aries [26] = assay: Percent reduction in Trichostrongylus eggs per gram, after treatment with 350 mg/kg dose of compound perorally in sheep; assay type: functional, Egg; details: route oral
Ovis aries [27] = assay: Percent reduction in Trichuris eggs per gram, after treatment with 350 mg/kg dose of compound perorally
Ovis aries [28] = assay: Percent reduction in Cooperia eggs per gram, after treatment with 400 mg/kg dose of compound perorally in sheep; assay type: functional, Egg; details: route oral; how it was run: as §3
Ovis aries [29] = assay: Percent reduction in Strongyloides eggs per gram, after treatment with 350 mg/kg dose of compound perorally in sheep; assay type: functional, Egg; details: route oral; how it was run: as §2
Ovis aries [30] = assay: Percent reduction in Haemonchus eggs per gram, after oral treatment of 100 mg/kg dose of compound perorally in sheep; assay type: functional, Egg; how it was run: as §3
Ovis aries [31] = assay: percent reduction in Strongyloides eggs per gram, after treatment with 250 mg/kg dose of compound perorally in sheep; assay type: functional, Egg; details: route oral
Ovis aries [32] = assay: Percent reduction in Trichuris eggs per gram, after treatment with 450 mg/kg dose of compound perorally in sheep; assay type: functional, Egg; details: route oral; how it was run: as §2
Ovis aries [33] = assay: Percent reduction in Trichostrongylus eggs per gram, treatment of 100 mg/kg dose of compound perorally in sheep; assay type: functional, Egg; details: route oral
Ovis aries [34] = assay: Percent reduction in Ostertagia eggs per gram, after treatment of 100 mg/kg dose of compound perorally in sheep; assay type: functional, Egg; details: route oral; how it was run: as §4
Ovis aries [35] = assay: Percent reduction in Nematodirus eggs per gram, after treatment with 250 mg/kg dose of compound perorally in sheep; assay type: functional, Egg; details: route oral; how it was run: as §4
Mus musculus [36] = organism: Mus musculus; assay: Percent clearance of Hymenolepis nana from mouse after oral treatment of 1.87 mg/mouse/day; assay type: functional; how it was run: as §1
Ovis aries [37] = assay: Percent reduction in Ostertagia eggs per gram, after treatment with 350 mg/kg dose of compound perorally in sheep; assay type: functional, Egg; details: route oral; how it was run: as §2
Ovis aries [38] = assay: Percent reduction in Strongyloides eggs per gram, after treatment of 200 mg/kg dose of compound perorally in sheep; assay type: functional, Egg; details: route oral; how it was run: as §2
Ovis aries [39] = assay: Percent reduction in Nematodirus eggs per gram, after treatment with 400 mg/kg dose of compound perorally in sheep; assay type: functional, Egg; details: route oral; how it was run: as §4
Ovis aries [40] = assay: Percent reduction in Haemonchus eggs per gram, after treatment with 400 mg/kg dose of compound perorally in sheep; assay type: functional, Egg; details: route oral; how it was run: as §4
Ovis aries [41] = assay: Percent reduction in Trichuris eggs per gram, after treatment of with 200 mg/kg dose of compound perorally in sheep; assay type: functional, Egg; details: route oral
Ovis aries [42] = assay: Percent reduction in Trichuris eggs per gram, after treatment of 100 mg/kg dose of compound perorally in sheep; assay type: functional, Egg; details: route oral
Ovis aries [43] = assay: Percent reduction in Moniezia eggs per gram, after treatment of 200 mg/kg dose of compound perorally in sheep; assay type: functional, Egg; details: route oral; how it was run: as §4
Ovis aries [44] = assay: Percent reduction in Trichuris eggs per gram, after treatment with 400 mg/kg dose of compound perorally in sheep; assay type: functional, Egg; details: route oral; how it was run: as §2
Ovis aries [45] = assay: Percent reduction in Haemonchus eggs per gram, after treatment with 450 mg/kg dose of compound perorally in sheep; assay type: functional, Egg; details: route oral; how it was run: as §4
Ovis aries [46] = assay: Percent reduction in Strongyloides eggs per gram, after treatment with 400 mg/kg dose of compound perorally in sheep; assay type: functional, Egg; details: route oral; how it was run: as §2
Ovis aries [47] = assay: Percent reduction in Oesophagostomum eggs per gram, after treatment of 100 mg/kg dose of compound perorally in sheep; assay type: functional, Egg; details: route oral; how it was run: as §4
Ovis aries [48] = assay: Percent reduction in Trichuris eggs per gram, after treatment with 250 mg/kg dose of compound perorally in sheep; assay type: functional, Egg; details: route oral; how it was run: as §2
Mus musculus [49] = organism: Mus musculus; assay: Percent clearance of Nematospiroides dubius from mouse after oral treatment of 1.87 mg/mouse/day; assay type: functional; how it was run: as §1
Ovis aries [50] = assay: Percent reduction in Trichostrongylus eggs per gram, after treatment with 400 mg/kg dose of compound perorally in sheep; assay type: functional, Egg; details: route oral; how it was run: as §2
Ovis aries [51] = assay: Percent reduction in Moniezia eggs per gram, after treatment with 400 mg/kg dose of compound perorally in sheep; assay type: functional, Egg; details: route oral; how it was run: as §4

Cc1cccc(/C(Cl)=N/Nc2ccccc2)c1
Parasite_Clearance (Mus musculus [1]): 0%
Parasite_Clearance (Mus musculus [2]): 0%

FC(F)(F)c1cccc(/C(Cl)=N/Nc2ccccc2)c1
Reduction (Ovis aries [3]): 100%
Reduction (Ovis aries [4]): 100%
Reduction (Ovis aries [5]): 86%
Reduction (Ovis aries [6]): 99%
Reduction (Ovis aries [7]): 100%
Reduction (Ovis aries [8]): 100%
Reduction (Ovis aries [9]): 100%
Reduction (Canis familiaris [10]): 100%
Reduction (Ovis aries [11]): 100%
Reduction (Ovis aries [12]): 100%
Reduction (Ovis aries [13]): 98%
Reduction (Ovis aries [14]): 100%
Reduction (Ovis aries [15]): 91%
Reduction (Ovis aries [16]): 100%
Reduction (Ovis aries [17]): 100%
Reduction (Ovis aries [18]): 100%
Reduction (Canis familiaris [19]): 100%
Reduction (Ovis aries [20]): 100%
Reduction (Canis familiaris [21]): 100%
Reduction (Ovis aries [22]): 100%
Reduction (Ovis aries [23]): 84%
Reduction (Ovis aries [24]): 99%
Reduction (Ovis aries [25]): 71%
Reduction (Ovis aries [26]): 100%
Reduction (Ovis aries [27]): 0%
Reduction (Ovis aries [28]): 100%
Reduction (Ovis aries [29]): 100%
Reduction (Ovis aries [30]): 98%
Reduction (Ovis aries [31]): 59%
Reduction (Ovis aries [32]): 0%
Reduction (Ovis aries [33]): 97%
Reduction (Ovis aries [34]): 98%
Reduction (Ovis aries [35]): 29%
Parasite_Clearance (Mus musculus [36]): 75%
Reduction (Ovis aries [37]): 100%
Reduction (Ovis aries [38]): 100%
Reduction (Ovis aries [39]): 100%
Reduction (Ovis aries [40]): 100%
Reduction (Ovis aries [41]): 0%
Reduction (Ovis aries [42]): 35%
Reduction (Ovis aries [43]): 100%
Reduction (Ovis aries [44]): 62%
Reduction (Ovis aries [45]): 100%
Reduction (Ovis aries [46]): 100%
Reduction (Ovis aries [47]): 100%
Reduction (Ovis aries [48]): 57%
Parasite_Clearance (Mus musculus [49]): 0%
Reduction (Ovis aries [50]): 100%
Reduction (Ovis aries [51]): 100%
